Results from ChEMBL document CHEMBL3351454, “Design, synthesis, antimicrobial evaluation and molecular docking studies of some new thiophene, pyrazole and pyridone derivatives bearing sulfisoxazole moiety” (2014).
Converted amounts (≈) assume the structure as drawn.

Key:
Assay type in all cases: functional
[1] = tested on: Syncephalastrum racemosum; experiment: Antifungal activity against Syncephalastrum racemosum RCMB 05922 assessed as inhibition zone at 5 mg/ml after 48 hrs; settings: RCMB 05922, 48 h, read-out: IZ
[2] = tested on: Klebsiella pneumoniae; experiment: Antimicrobial activity against Klebsiella pneumoniae RCMB 010093 assessed as absence of turbidity after 24 hrs; settings: RCMB 010093, 24 h
In short: (§1)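 Broth microdilution in Müller–Hinton broth. DMF stocks at 1000 µg/mL were diluted in broth to give twofold serial dilutions over 500–0.007 µg/mL. Bacterial inoculum was about 10^6 CFU/mL in 96-well plates, sealed and incubated at 37 °C for 24 h in a humid chamber. MIC was taken as the lowest concentration with no visible turbidity. DMF and uninoculated-medium controls were included. Only compounds giving zones >10 mm were tested.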

[3] = tested on: Staphylococcus epidermidis; experiment: Antimicrobial activity against Staphylococcus epidermidis RCMB 010024 assessed as absence of turbidity after 24 hrs; settings: RCMB 010024, 24 h; in short: as §1
[4] = tested on: Geotrichum candidum; experiment: Antifungal activity against Geotrichum candidum RCMB 05097 assessed as inhibition zone at 5 mg/ml after 48 hrs; settings: RCMB 05097, 48 h, read-out: IZ
In short: (§2)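 Disk diffusion on nutrient agar seeded with 10^4 CFU/mL fungus. Sterile filter-paper disks carried 100 µL of a 5 mg/mL DMF solution, and DMF alone served as control. Plates were incubated at 25 °C for 48 h. Mean inhibition zone in mm ± SD was read beyond the 6 mm diameter, in triplicate.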

[5] = tested on: Aspergillus fumigatus; experiment: Antifungal activity against Aspergillus fumigatus RCMB 02568 assessed as absence of turbidity after 48 hrs; settings: RCMB 02568, 48 h
In short: as §1, with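 “Sabouraud liquid medium.” for “Müller–Hinton broth.”, “Fungal” for “Bacterial”, “10^4” for “10^6”, “25” for “37”, “48” for “24”, “included.” for “included. Only compounds giving zones >10 mm were tested.”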

[6] = tested on: Proteus vulgaris; experiment: Antimicrobial activity against Proteus vulgaris RCMB 010085 assessed as inhibition zone at 5 mg/ml after 24 hrs; settings: RCMB 010085, 24 h, read-out: IZ
In short: (§3)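 Agar diffusion on nutrient agar seeded with 10^6 CFU/mL bacteria. Filter-paper disks were loaded with 100 µL of a 5 mg/mL compound solution in DMF, with a DMF-only control. Incubation was 37 °C for 24 h. Inhibition zone in mm (mean ± SD, triplicate plates) was measured beyond the 6 mm diameter.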

[7] = tested on: Escherichia coli; experiment: Antimicrobial activity against Escherichia coli RCMB 010052 assessed as absence of turbidity after 24 hrs; settings: RCMB 010052, 24 h; in short: as §1
[8] = tested on: Klebsiella pneumoniae; experiment: Antimicrobial activity against Klebsiella pneumoniae RCMB 010093 assessed as inhibition zone at 5 mg/ml after 24 hrs; settings: RCMB 010093, 24 h, read-out: IZ; in short: as §3
[9] = tested on: Streptococcus pneumoniae; experiment: Antimicrobial activity against Streptococcus pneumoniae RCMB 010010 assessed as inhibition zone at 5 mg/ml after 24 hrs; settings: RCMB 010010, 24 h, read-out: IZ; in short: as §3
[10] = tested on: Syncephalastrum racemosum; experiment: Antifungal activity against Syncephalastrum racemosum RCMB 05922 assessed as absence of turbidity after 48 hrs; settings: RCMB 05922, 48 h
[11] = tested on: Aspergillus fumigatus; experiment: Antifungal activity against Aspergillus fumigatus RCMB 02568 assessed as inhibition zone at 5 mg/ml after 48 hrs; settings: RCMB 02568, 48 h, read-out: IZ; in short: as §2
[12] = tested on: Bacillus subtilis; experiment: Antimicrobial activity against Bacillis subtilis RCMB 010067 assessed as inhibition zone at 5 mg/ml after 24 hrs; settings: RCMB 010067, 24 h, read-out: IZ; in short: as §3
[13] = tested on: Proteus vulgaris; experiment: Antimicrobial activity against Proteus vulgaris RCMB 010085 assessed as absence of turbidity after 24 hrs; settings: RCMB 010085, 24 h; in short: as §1
[14] = tested on: Geotrichum candidum; experiment: Antifungal activity against Geotrichum candidum RCMB 05097 assessed as absence of turbidity after 48 hrs; settings: RCMB 05097, 48 h
In short: as §1, with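 “Sabouraud liquid medium.” for “Müller–Hinton broth.”, “Fungal” for “Bacterial”, “10^4” for “10^6”, “25” for “37”, “48” for “24”, “included.” for “included. Only compounds giving zones >10 mm were tested.”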

[15] = tested on: Bacillus subtilis; experiment: Antimicrobial activity against Bacillis subtilis RCMB 010067 assessed as absence of turbidity after 24 hrs; settings: RCMB 010067, 24 h; in short: as §1
[16] = tested on: Staphylococcus epidermidis; experiment: Antimicrobial activity against Staphylococcus epidermidis RCMB 010024 assessed as inhibition zone at 5 mg/ml after 24 hrs; settings: RCMB 010024, 24 h, read-out: IZ; in short: as §3
[17] = tested on: Streptococcus pneumoniae; experiment: Antimicrobial activity against Streptococcus pneumoniae RCMB 010010 assessed as absence of turbidity after 24 hrs; settings: RCMB 010010, 24 h; in short: as §1
[18] = tested on: Escherichia coli; experiment: Antimicrobial activity against Escherichia coli RCMB 010052 assessed as inhibition zone at 5 mg/ml after 24 hrs; settings: RCMB 010052, 24 h, read-out: IZ; in short: as §3

SMILES	zone of inhibition at 5000 µg/mL [1]	MIC [2]	MIC [3]	zone of inhibition at 5000 µg/mL [4]	MIC [5]	zone of inhibition at 5000 µg/mL [6]	MIC [7]	zone of inhibition at 5000 µg/mL [8]	zone of inhibition at 5000 µg/mL [9]	MIC [10]	zone of inhibition at 5000 µg/mL [11]	zone of inhibition at 5000 µg/mL [12]	MIC [13]	MIC [14]	MIC [15]	zone of inhibition at 5000 µg/mL [16]	MIC [17]	zone of inhibition at 5000 µg/mL [18]
Cc1noc(NS(=O)(=O)c2ccc(-n3c(S)c(C#N)c(-c4ccco4)c(C#N)c3=O)cc2)c1C	20.6 mm	0.24 µg/mL (≈ 0.486 µM)	0.98 µg/mL (≈ 1.99 µM)	24.3 mm	0.49 µg/mL (≈ 0.993 µM)	18.3 mm	0.98 µg/mL (≈ 1.99 µM)	22.6 mm	22.6 mm	0.98 µg/mL (≈ 1.99 µM)	22 mm	23.6 mm	7.81 µg/mL (≈ 15.8 µM)	0.12 µg/mL (≈ 0.243 µM)	0.12 µg/mL (≈ 0.243 µM)	21.4 mm	0.24 µg/mL (≈ 0.486 µM)	21.6 mm
Cc1noc(NS(=O)(=O)c2ccc(NC(=O)/C(C#N)=C/c3ccccc3)cc2)c1C	18.8 mm	0.49 µg/mL (≈ 1.16 µM)	3.9 µg/mL (≈ 9.23 µM)	20.9 mm	15.6 µg/mL (≈ 37 µM)	18 mm	1.95 µg/mL (≈ 4.62 µM)	21.9 mm	18.4 mm	7.81 µg/mL (≈ 18.5 µM)	17.1 mm	20.3 mm	7.81 µg/mL (≈ 18.5 µM)	0.98 µg/mL (≈ 2.32 µM)	1.95 µg/mL (≈ 4.62 µM)	19.1 mm	7.81 µg/mL (≈ 18.5 µM)	20.6 mm
Cc1noc(NS(=O)(=O)c2ccc(-n3c(S)c(C#N)c(-c4cccnc4)c(C#N)c3=O)cc2)c1C	19.2 mm	0.98 µg/mL (≈ 1.94 µM)	1.95 µg/mL (≈ 3.86 µM)	22 mm	0.98 µg/mL (≈ 1.94 µM)	17.6 mm	3.9 µg/mL (≈ 7.73 µM)	21 mm	21.3 mm	3.9 µg/mL (≈ 7.73 µM)	21.2 mm	22.6 mm	7.81 µg/mL (≈ 15.5 µM)	0.49 µg/mL (≈ 0.971 µM)	0.24 µg/mL (≈ 0.476 µM)	20 mm	0.98 µg/mL (≈ 1.94 µM)	19.2 mm
COc1ccc(-c2[nH]nc(N)c2C(=O)Nc2ccc(S(=O)(=O)Nc3onc(C)c3C)cc2)cc1	24.4 mm	15.6 µg/mL (≈ 32.4 µM)	3.9 µg/mL (≈ 8.08 µM)	13.6 mm	0.03 µg/mL (≈ 0.0622 µM)	19.6 mm	7.81 µg/mL (≈ 16.2 µM)	17.1 mm	22 mm	0.12 µg/mL (≈ 0.249 µM)	26.1 mm	20.4 mm	1.95 µg/mL (≈ 4.04 µM)	125 µg/mL (≈ 259 µM)	1.95 µg/mL (≈ 4.04 µM)	18.9 mm	0.49 µg/mL (≈ 1.02 µM)	17.8 mm
Cc1noc(NS(=O)(=O)c2ccc(NC(=O)/C(C#N)=C/c3ccc(Cl)cc3)cc2)c1C	21.6 mm	0.06 µg/mL (≈ 0.131 µM)	0.49 µg/mL (≈ 1.07 µM)	24.6 mm	0.98 µg/mL (≈ 2.14 µM)	19.2 mm	0.49 µg/mL (≈ 1.07 µM)	23.9 mm	20.3 mm	0.98 µg/mL (≈ 2.14 µM)	20.3 mm	25.6 mm	3.9 µg/mL (≈ 8.54 µM)	0.12 µg/mL (≈ 0.263 µM)	0.03 µg/mL (≈ 0.0657 µM)	22.3 mm	0.98 µg/mL (≈ 2.14 µM)	22.1 mm
Cc1noc(NS(=O)(=O)c2ccc(-n3c(S)c(C#N)c(-c4ccc(Cl)cc4)c(C#N)c3=O)cc2)c1C	20.2 mm	0.24 µg/mL (≈ 0.446 µM)	0.49 µg/mL (≈ 0.911 µM)	22.8 mm	0.98 µg/mL (≈ 1.82 µM)	19.3 mm	0.98 µg/mL (≈ 1.82 µM)	23.2 mm	22.3 mm	1.95 µg/mL (≈ 3.62 µM)	21.6 mm	24.4 mm	3.9 µg/mL (≈ 7.25 µM)	0.24 µg/mL (≈ 0.446 µM)	0.12 µg/mL (≈ 0.223 µM)	20.2 mm	0.49 µg/mL (≈ 0.911 µM)	20.6 mm
